Out of some 200,000 compounds screened, fewer than 10 were called active.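 The calls were made as follows: active = activation factor at least 2 at 20 µM; inactive = the rest.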 These entries were drawn from the full list.
Biological target: Alkaline phosphatase, tissue-nonspecific isozyme (Homo sapiens) (UniProt P05186)
Test: activation of human TNAP, high DEA acceptor – biochemical, luminescence, uHTS, primary screen (AID 1136)
Conditions: purified TNAP, CDP-star luminescence, 1 M DEA, 30 min; at 20 µM; active compounds read high; 0 = EDTA background, 1 = DMSO-only activity
Procedure, shortened: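 Test system – human TNAP · Doses – 20 µM single point · Incubation – 30 min, room temperature · Signal – luminescent substrate turnover signal · Read-out basis – activation factor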

Alkaline phosphatase, tissue-nonspecific isozyme (Homo sapiens), sequence (P05186 whole entry, looked up): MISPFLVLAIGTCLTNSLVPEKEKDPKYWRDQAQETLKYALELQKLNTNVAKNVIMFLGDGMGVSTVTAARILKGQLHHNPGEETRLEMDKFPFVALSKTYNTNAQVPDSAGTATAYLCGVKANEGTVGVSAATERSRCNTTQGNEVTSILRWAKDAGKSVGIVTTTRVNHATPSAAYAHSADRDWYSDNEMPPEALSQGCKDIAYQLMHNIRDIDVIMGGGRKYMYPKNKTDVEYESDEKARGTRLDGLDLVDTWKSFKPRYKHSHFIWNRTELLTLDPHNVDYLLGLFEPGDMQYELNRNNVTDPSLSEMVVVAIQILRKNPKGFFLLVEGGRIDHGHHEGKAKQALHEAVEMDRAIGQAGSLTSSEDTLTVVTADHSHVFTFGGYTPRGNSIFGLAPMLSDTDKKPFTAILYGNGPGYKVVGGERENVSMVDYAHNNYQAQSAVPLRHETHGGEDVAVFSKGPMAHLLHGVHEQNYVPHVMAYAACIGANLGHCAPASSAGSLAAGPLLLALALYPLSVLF

Activation factor, inactive:
CC1(C)C2CCC1(C)C(OC(=O)c1ccc(O)cc1)C2 (stereo unspecified) 1.1, O=c1cc(CO)oc(C(Nc2cccc([N+](=O)[O-])c2)c2ccccn2)c1O (stereo unspecified) 1, CCN(CC)c1ccc2c(Nc3ccccc3)c(C=O)c(=O)oc2c1 1, N#CCOc1ccc(C2=NO[C@@H]3[C@@H]4C[C@@H]([C@H]5C(=O)N(c6ccc7c(c6)OCO7)C(=O)[C@@H]45)[C@H]23)cc1 1, N#Cc1cnn2cc(CCN3CCOCC3)c(-c3ccc(F)cc3)nc12 1, CC(Sc1nncn1C)C(=O)Nc1cc(C(F)(F)F)ccc1N1CCOCC1 (stereo unspecified) 1, O=C(CCNC(=O)c1ccc([N+](=O)[O-])cc1)Nc1ccccc1N1CCOCC1 1, CCOc1ccc(N2C(=O)CN(c3cccc4ccccc34)C2=S)cc1 1.1, CC1(c2cccc([N+](=O)[O-])c2)CC(C)(C)N(C(=O)c2ccccc2)c2ccccc21 (stereo unspecified) 1, CN(C)S(=O)(=O)c1cccc(NC(=O)COC(=O)c2cc(=O)[nH]c(=O)[nH]2)c1 1, O=C(O)c1ccc2c3c(cccc13)C(=O)N(OS(=O)(=O)c1ccccc1)C2=O 1, Clc1cccc(CN2COc3c(cc(Cl)c4cccnc34)C2)c1 1.1, CCc1ccccc1NC(=S)N(CCN1CCCCCC1)Cc1ccco1 1, Cc1ccc(CN(Cc2cccnc2)C(=S)Nc2cc(Cl)ccc2C)cc1 1.1, CC(NC(=O)c1cccc2ccccc12)c1ccc2c(c1)CCCC2 (stereo unspecified) 1, Cc1nnsc1C(=O)N/N=C/c1cccc(C(F)(F)F)c1 1, CCN(CC)C(=O)C(=O)c1cn(CC(=O)NCc2ccc3c(c2)OCO3)c2ccccc12 1, CN(C)c1ccc(/C=N\S(=O)(=O)c2ccccc2)cc1 1, CCn1c2ccccc2c2cc(NC(=O)COC(=O)c3cc(S(=O)(=O)N4CCCCC4)ccc3Cl)ccc21 1, CCn1c(COc2ccccc2)nnc1SCC(=O)NCc1ccco1 1, COc1ccc(N2C(=O)CC(Nc3ccc(F)cc3)C2=O)c([N+](=O)[O-])c1 (stereo unspecified) 1, CN(C)S(=O)(=O)c1ccc2oc(SCC(=O)Nc3ccccc3F)nc2c1 1, COc1ccc(C(=O)NC(=S)Nc2ccc(Cl)cn2)cc1OC 1.1, O=C(NCc1nnc(SCC(=O)N2CCCc3ccccc32)o1)c1ccccc1F 1, O=C(C1=C[C@H](c2coc3ccccc3c2=O)C[C@H](OCc2ccc(CO)cc2)O1)N1CCN(Cc2ccccc2)CC1 1, COc1ccccc1CN(C)C(=O)C1(c2ccc(Cl)cc2)CC1 1, Cc1ccc(S(=O)(=O)CCC(=O)OCc2ccccc2)cc1 1, C=C(C)C1CC=C(C)/C(=N/NC(=O)CCCNc2cccc(C)c2)C1 (stereo unspecified) 1, O=C(CN1CCN(Cc2ccc(F)cc2Cl)C1=O)NCc1cccs1 1.1, O=C(NCCc1ccccc1)C1CCC(Cn2c(=O)c3ccccc3n(Cc3cccnc3)c2=O)CC1 (stereo unspecified) 0.9, C=CCN1C(=O)C(Cc2ccc(OCC)cc2)SC1=Nc1ccc(C(=O)O)cc1 (stereo unspecified) 1, Cc1ccc(S(=O)(=O)NNC(=O)Nc2cccc3ccccc23)cc1 1, CCN(c1ccc(NC(=O)COC(=O)CCc2nc3ccccc3n2-c2ccccc2)cc1)C(C)C 1, Cc1cccc(NC(=O)/C=C/c2ccc3c(c2)OCO3)n1 1, COc1ccc([N+](=O)[O-])cc1NC(=O)C(C)OC(=O)C1c2ccccc2Oc2ccccc21 (stereo unspecified) 1, CCCCN(CC)CCCNC(=O)c1ccc(CSc2nc3ccncc3[nH]2)cc1 1, CCN(CC)CCNC(=O)c1ccc(NS(=O)(=O)c2ccc3c(c2)OCCO3)cc1 1, CC(=O)N1C(C)c2ccccc2C(C)(C)CC12CCCCC2 (stereo unspecified) 1, CCCCC(CC)CNC(=O)C(=O)C1C(=O)Nc2ccccc21 (stereo unspecified) 1, CCN(CC)c1ccc(C(=O)N/N=C(\C)c2cccc(OC)c2)cc1 1, CCC(C)NC(=O)Cn1nc(C(F)(F)F)c2c1CCC2 (stereo unspecified) 1.1, C/C(=N/NC(=O)CCc1ccccc1)c1ccco1 1, CCCCN1C(=O)c2ccc(C(=O)Nc3ccc(S(=O)(=O)N(C)C)cc3)cc2C1=O 1, CC(=O)N1CCc2cc(Br)cc(S(=O)(=O)CCC(=O)Nc3c(C)n(C)n(-c4ccccc4)c3=O)c21 1, Cc1cccc(C)c1NC(=O)Nc1ccccc1-n1ccnc1 1.1, Cc1ccc(-n2cnc3ncnc(-c4ccccc4)c32)cc1 1.1, O=C(N/N=C/c1ccc(OCC2COCCO2)cc1)c1ccc(Br)cc1 (stereo unspecified) 1, CC(C)(C)NCc1cc(Br)ccc1OC1CCCC1 1, CN(C)/C=C(/C(=O)c1ccccc1)S(=O)(=O)c1ccc(Cl)cc1 1, O=C(CN1CCN(c2ccc(O)cc2)CC1)NC1CCCc2ccccc21 (stereo unspecified) 1, O=C(Cc1c(F)cccc1Cl)Nc1ccc(-n2cnnn2)cc1 1, COc1cccc(CC2(CO)CCN(Cc3cnc(-c4cccc(C)c4)nc3)CC2)c1 1.1, CCC(C)(C)C1CCC(=NNC(=O)c2ccc(Br)o2)CC1 (stereo unspecified) 1.1, Cc1ccc(CN2CCC(N3CCC(C(=O)NCC4CCCO4)CC3)CC2)o1 (stereo unspecified) 1, Cc1ccnc(NC(=O)c2ccco2)n1 1, Cc1ccc(S(=O)(=O)N2CCN(C(=O)c3cccs3)CC2)cc1 1, O=C(NCc1cccnc1)c1cccc(-c2cc3ccccc3oc2=O)c1 1.1, NC(=O)COc1ccc(C23CC4CC(CC(C4)C2)C3)cc1 1.1, COc1ccc(NS(=O)(=O)c2cc(NC(=O)/C=C/c3cc(OC)c(OC)c(OC)c3)ccc2N2CCCCC2)cc1 1, COc1ccc(C(=O)Nc2ccc(NC(=O)C(C)C)nc2)cc1 1.1, CC1=C(C)CC(C(=O)NC(C)CCc2ccccc2)C(C(=O)O)C1 (stereo unspecified) 1, CN(C)C(CNC(=O)c1ccc(S(=O)(=O)NCc2ccco2)cc1)c1ccccc1 (stereo unspecified) 1, CCN(CC)CCCNC(=O)c1ccc2c(=O)n(Cc3ccc4c(c3)OCO4)c(=S)[nH]c2c1 1, Cc1ccc2[nH]c(C(=O)O)c(NC(=O)c3ccccc3[N+](=O)[O-])c2c1 1, CNC(=S)Nc1ccc([N+](=O)[O-])cc1 1, COC(=O)CC1=NN(c2ccccc2)C(=O)C1 1, CCOC(=O)C1=NOC(Cn2cc(C(C)=O)c(=O)[nH]c2=O)C1 (stereo unspecified) 1, COc1ccccc1C(=O)Nn1c(-c2cccs2)nc2ccccc2c1=O 1, O=C1CCC(CCC(=O)N2CCCC(C(=O)c3ccc(Cl)cc3)C2)=NN1 (stereo unspecified) 1.1, CCOc1ccc(C(C)=O)cc1CSc1nnc(-c2ccncc2)n1CCOC 1, Cc1cccc(C)c1OCC(=O)NC(Cc1c[nH]c2ccccc12)C(=O)O (stereo unspecified) 0.9, COc1ccc(-c2[nH]ncc2CN(C)Cc2cccnc2)c(F)c1 1, CCNc1nc(-c2cc3ccccc3o2)cs1 1.1, CCOC(=O)COc1cc(O)c2c(=O)cc(-c3ccccc3)oc2c1 1, Cc1cc(/C=C2/NC(=O)NC2=O)c(C)n1-c1cccnc1 1.1, Cc1ccc(S(=O)(=O)N(CC(=O)NN=C2CCN(C)CC2)c2ccc(F)cc2)cc1 1, COc1cc(OC)cc(-c2nnc(SCC(=O)Nc3ccc(C(=O)O)cc3)s2)c1 1, COc1ccc(C)cc1NC(=O)NCc1ccccn1 1, Cn1c2c(c(=O)n(C)c1=O)C(c1cccc([N+](=O)[O-])c1)Nc1ccccc1O2 (stereo unspecified) 1, NC1=C([N+](=O)[O-])C(c2ccccc2)C2=C(CCCC2=O)O1 (stereo unspecified) 1, Cn1cccc1/C=C1\SC(=O)N(CC(=O)Nc2ccc(F)cc2)C1=O 1.1, CCOc1ccc(C(=O)NCCCN2CCCC2=O)cc1 1, COC(=O)c1ccc(C(NC(=O)OCc2ccccc2)/C(C)=C/[C@@H](C)C(=O)NCc2ccc(OC)c(OC)c2)cc1 (stereo partly specified) 1.1, CCCc1nc2c([nH]1)C(c1cccnc1)C(C#N)=C(N)O2 (stereo unspecified) 1, C=CS(=O)c1sc(Cl)c(N2CCOCC2)c1[N+](=O)[O-] (stereo unspecified) 1, Cc1ccc(C)c2[nH]c(=O)c(CCNC(=O)c3cccs3)cc12 1, Cc1ccc(CNC(=O)c2ccccc2CCc2ccccc2)cc1 1.1, CCCCN(CC)C(=S)Nc1ccc2nc3n(c(=O)c2c1)CCCCC3 1, COC(=O)c1cc(NC(=O)Cc2ccccc2[N+](=O)[O-])ccc1Cl 1, Cc1cc(N2CCOCC2)nc(-c2ccc(Br)cc2)n1 1, CCNC(=O)CC1C(=O)N(c2ccc(OC)cc2)C(=S)N1CCc1ccncc1 (stereo unspecified) 1, COc1ccc(OC)c(C2C3=C(N=c4s/c(=C\c5cccc(O)c5)c(=O)n42)c2ccccc2CC3)c1 (stereo unspecified) 0.9, CCOC(=O)c1ccccc1NC(=O)CSc1nc2ccccc2c(=O)[nH]1 1, Cc1cc(C)cc(OCC(=O)Nc2ccc(S(=O)(=O)Nc3ccccn3)cc2)c1 1, O=C(/C=C/c1ccc([N+](=O)[O-])cc1)NCCSCc1ccco1 1, COC(=O)CCSc1cc([N+](=O)[O-])cc2c1c(C1OCCS1)nn2-c1ccccc1 (stereo unspecified) 1

From PubChem BioAssay AID1136 (Sanford-Burnham Center for Chemical Genomics, 2008)
